Test results from ChEMBL document CHEMBL3813699, “Structure-Activity Relationships of a Diverse Class of Halogenated Phenazines That Targets Persistent, Antibiotic-Tolerant Bacterial Biofilms and Mycobacterium tuberculosis” (J Med Chem, 2016).
Converted amounts (≈) assume the structure as drawn.

Key:
Staphylococcus aureus [1] = assay: Antibiofilm activity against methicillin-resistant Staphylococcus aureus isolate 2 assessed as biofilm eradication incubated for 24 hrs by CBD assay; type: functional; conditions: for MBC: Staphylococcus aureus, isolate 2, 24 h
Procedure, shortened: (§1)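 Calgary Biofilm Device: pegs inoculated with mid-log culture diluted 1,000-fold in TSB + 0.5% glucose, 24 h 37 °C; washed pegs challenged with 2-fold dilutions 24 h 37 °C; pegs moved to fresh TSBG 24 h; MBEC = lowest concentration leaving no turbidity; 2–6 independent experiments.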

Staphylococcus aureus [2] = assay: Antibiofilm activity against methicillin-resistant Staphylococcus aureus BAA-1707 assessed as biofilm eradication incubated for 24 hrs by CBD assay; type: functional; conditions: for MBC: Staphylococcus aureus, BAA-1707, 24 h; procedure, shortened: as §1
[3] = system: Staphylococcus epidermidis; assay: Antibacterial activity against Staphylococcus epidermidis ATCC 12228 incubated for 16 to 18 hrs by broth microdilution method; type: functional
Staphylococcus aureus [4] = assay: Antibacterial activity against methicillin-resistant Staphylococcus aureus BAA-44 incubated for 16 to 18 hrs by broth microdilution method; type: functional
Staphylococcus aureus [5] = assay: Antibacterial activity against methicillin-resistant Staphylococcus aureus BAA-1707 incubated for 16 to 18 hrs by broth microdilution method; type: functional
[6] = system: Staphylococcus epidermidis; assay: Antibacterial activity against methicillin-resistant Staphylococcus epidermidis ATCC 35984 incubated for 16 to 18 hrs by broth microdilution method; type: functional
Staphylococcus aureus [7] = assay: Antibacterial activity against methicillin-resistant Staphylococcus aureus clinical isolate 2 incubated for 16 hrs by broth microdilution method in presence of Cu2+; type: functional; conditions: isolate 2, 16 h
Staphylococcus aureus [8] = assay: Antibacterial activity against methicillin-resistant Staphylococcus aureus clinical isolate 2 incubated for 16 hrs by broth microdilution method in presence of Fe2+; type: functional; conditions: isolate 2, 16 h
Staphylococcus aureus [9] = assay: Antibacterial activity against methicillin-resistant Staphylococcus aureus clinical isolate 2 incubated for 16 hrs by broth microdilution method; type: functional; conditions: isolate 2, 16 h
[10] = system: Staphylococcus epidermidis; assay: Antibacterial activity against methicillin-resistant Staphylococcus epidermidis ATCC 35984 assessed as biofilm eradication incubated for 24 hrs by CBD assay; type: functional; conditions: for MBC: Staphylococcus epidermidis, ATCC 35984, 24 h; procedure, shortened: as §1
Staphylococcus aureus [11] = assay: Antibacterial activity against methicillin-resistant Staphylococcus aureus clinical isolate 2 incubated for 16 to 18 hrs by broth microdilution method; type: functional
Enterococcus faecium [12] = assay: Antibacterial activity against vancomycin-resistant Enterococcus faecium ATCC 700221 incubated for 16 to 18 hrs by broth microdilution method; type: functional
[13] = system: Mycobacterium tuberculosis; assay: Antibacterial activity against Mycobacterium tuberculosis H37Ra ATCC 25177 after 7 days by two-fold serial dilution method; type: functional; conditions: H37Ra ATCC 25177, 168 h
HeLa = assay: Cytotoxicity against human HeLa cells after 24 hrs by LDH release assay; type: cell-based
Procedure, shortened: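 HeLa in DMEM + 10% FBS, 37 °C 5% CO2, at 70–80% confluence treated with 25, 50, 100 µM for 24 h; DMSO vehicle; Triton X-100 2% v/v max-LDH control, medium-only negative; supernatant with LDH reaction mix 30 min room temperature, stopped, absorbance 490 nm.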

Staphylococcus aureus [14] = assay: Antibiofilm activity against methicillin-resistant Staphylococcus aureus BAA-44 assessed as biofilm eradication incubated for 24 hrs by CBD assay; type: functional; procedure, shortened: as §1
Enterococcus faecium [15] = assay: Antibiofilm activity against […]-resistant Enterococcus faecium ATCC 700221 assessed as biofilm eradication incubated for 24 hrs by CBD assay; type: functional; conditions: for MBC: Enterococcus faecium, ATCC 700221, 24 h; procedure, shortened: as §1
[16] = Induction of hemolysis in human RBC at 200 uM incubated for 1 hr; type: cell-based, Erythrocyte; conditions: red blood cells, read-out: Activity
Procedure, shortened: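 Human RBCs (EDTA), washed three times in Tris-buffered saline pH 7.2; 2% hRBC with compound at final 200 µM, 1 h 37 °C; supernatant OD405; % hemolysis relative to DMSO (0%) and Triton X (100%).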

Staphylococcus aureus [17] = assay: Antibacterial activity against methicillin-resistant Staphylococcus aureus clinical isolate 2 incubated for 16 hrs by broth microdilution method in presence of tiron; type: functional; conditions: isolate 2, 16 h
[18] = Aqueous solubility of compound in media after 16 hrs; type: physicochemical
[19] = system: Staphylococcus epidermidis; assay: Antibiofilm activity against methicillin-resistant Staphylococcus epidermidis ATCC 35984 assessed as reduction in persister cells level within biofilms MBEC incubated for 24 hrs by CBD assay; type: functional; set-up: scale not given: the % may be the effect or the level left
Procedure, shortened: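 After CBD challenge and recovery, pegs sonicated 30 min in PBS and plated to count viable biofilm cells (CFU/mL) at and below MBEC.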

Staphylococcus aureus [20] = assay: Ratio of MIC for methicillin-resistant Staphylococcus aureus clinical isolate 2 in absence and presence of Cu2+; type: functional
Staphylococcus aureus [21] = assay: Ratio of MIC for methicillin-resistant Staphylococcus aureus clinical isolate 2 in absence and presence of tiron; type: functional; set-up: scale not given here
Staphylococcus aureus [22] = assay: Ratio of MBEC to MBC for methicillin-resistant Staphylococcus aureus clinical isolate 2 biofilm eradication; type: functional
Procedure, shortened: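 From the same CBD challenge plate, MBC taken by subculturing 20 µL into 180 µL TSBG overnight at 37 °C (no turbidity); MBEC from recovered pegs in fresh TSBG 24 h; ratio MBEC:MBC against MRSA-2.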

| SMILES | MBEC (Staphylococcus aureus [1]) [µM] | MBC (Staphylococcus aureus [1]) [µM] | MBEC (Staphylococcus aureus [2]) [µM] | MBC (Staphylococcus aureus [2]) [µM] | MIC [3] [µM] | MIC (Staphylococcus aureus [4]) [µM] | MIC (Staphylococcus aureus [5]) [µM] | MIC [6] [µM] | MIC (Staphylococcus aureus [7]) [µM] | MIC (Staphylococcus aureus [8]) [µM] | MIC (Staphylococcus aureus [9]) [µM] | MBEC [10] [µM] | MBC [10] [µM] | MIC (Staphylococcus aureus [11]) [µM] | MIC (Enterococcus faecium [12]) [µM] | MIC [13] [µM] | IC50 (HeLa) [µM] | MBC (Enterococcus faecium [15]) [µM] | hemolysis at 1 h, 200 µM [16] [%] | MIC (Staphylococcus aureus [17]) [µM] | also measured |
| --- | --- | --- | --- | --- | --- | --- | --- | --- | --- | --- | --- | --- | --- | --- | --- | --- | --- | --- | --- | --- | --- |
| CCCCCCCCCC(=O)N[C@@H](Cc1c[nH]c2ccccc12)C(=O)N[C@@H](CC(N)=O)C(=O)N[C@@H](CC(=O)O)C(=O)N[C@@H]1C(=O)NCC(=O)N[C@@H](CCCN)C(=O)N[C@@H](CC(=O)O)C(=O)N[C@H](C)C(=O)N[C@@H](CC(=O)O)C(=O)NCC(=O)N[C@H](CO)C(=O)N[C@@H]([C@H](C)CC(=O)O)C(=O)N[C@@H](CC(=O)c2ccccc2N)C(=O)O[C@@H]1C [DAPTOMYCIN] | >2000 | 62.5 (≈ 101 µg/mL) | >2000 | 125 (≈ 203 µg/mL) | 6.25 (≈ 10.1 µg/mL) | 18.8 (≈ 30.5 µg/mL) | 3.13 (≈ 5.07 µg/mL) | 12.5 (≈ 20.3 µg/mL) | 12.5 | 6.25 | 6.25 (≈ 10.1 µg/mL) |  |  |  |  |  |  |  |  |  |  |
| Oc1ccc(I)c2nc3cc(Cl)c(Cl)cc3nc12 | 37.5 | 25 (≈ 9.77 µg/mL) | >200 | 75 (≈ 29.3 µg/mL) |  |  | 0.15 (≈ 0.0586 µg/mL) | 0.78 (≈ 0.305 µg/mL) |  | 3.13 |  | 75 | 9.38 (≈ 3.67 µg/mL) | 0.39 (≈ 0.152 µg/mL) | 3.13 (≈ 1.22 µg/mL) | 3.13 (≈ 1.22 µg/mL) | > 100 | 3.13 (≈ 1.22 µg/mL) | 1.4 | 0.2 | MBEC (Staphylococcus aureus [14]): >200 µM; MBC (Staphylococcus aureus [14]; Staphylococcus aureus, BAA-44, 24 h): 75 µM (≈ 29.3 µg/mL); solubility at 16 h [18]: 200 µM (≈ 78.2 µg/mL) |
| Oc1c(Br)cc(Br)c2nc3cc(Cl)c(Cl)cc3nc12 |  |  | 12.5 | 6.25 (≈ 2.64 µg/mL) | 0.08 (≈ 0.0338 µg/mL) | 50 (≈ 21.1 µg/mL) | 25 (≈ 10.6 µg/mL) | 0.3 (≈ 0.127 µg/mL) |  |  |  |  |  |  | 0.39 (≈ 0.165 µg/mL) | 6.25 (≈ 2.64 µg/mL) | > 100 | 0.39 (≈ 0.165 µg/mL) | ≤ 1 |  | MBEC (Enterococcus faecium [15]): 0.39 µM; Activity [19]: >99.99% |
| CN(C)[C@@H]1C(O)=C(C(N)=O)C(=O)[C@@]2(O)C(O)=C3C(=O)c4c(O)cccc4[C@@](C)(O)[C@H]3C[C@@H]12 [TETRACYCLINE] |  |  |  |  |  |  |  |  | 1.56 | 18.8 | 1.17 (≈ 0.52 µg/mL) |  |  |  |  |  |  |  |  |  | Ratio (Staphylococcus aureus [20]): <2 |
| Oc1c(Cl)cc(Br)c2nc3cc(Br)c(Br)cc3nc12 | 25 | 25 (≈ 11.7 µg/mL) |  |  | 0.08 (≈ 0.0374 µg/mL) | 25 (≈ 11.7 µg/mL) |  | 0.3 (≈ 0.14 µg/mL) | > 100 |  | 3.13 (≈ 1.46 µg/mL) | 3.13 | 1.56 (≈ 0.729 µg/mL) | 12.5 (≈ 5.84 µg/mL) | 0.39 (≈ 0.182 µg/mL) |  | > 100 |  | 2.1 | 0.2 |  |
| Oc1c(Br)cc(Br)c2nc3cc(Br)c(Br)cc3nc12 |  |  | 50 | 6.25 (≈ 3.2 µg/mL) | 0.08 (≈ 0.0409 µg/mL) | 25 (≈ 12.8 µg/mL) | 12.5 (≈ 6.4 µg/mL) |  |  |  |  | 6.25 | 1.56 (≈ 0.798 µg/mL) | 6.25 (≈ 3.2 µg/mL) | 0.39 (≈ 0.2 µg/mL) | > 50 | > 100 | 0.39 (≈ 0.2 µg/mL) | ≤ 1 |  | MBEC (Enterococcus faecium [15]): 0.39 µM |
| Oc1cccc2cccnc12 [OXYQUINOLINE] |  |  |  |  |  |  |  |  | 3.13 | 6.25 | 6.25 (≈ 0.907 µg/mL) |  |  |  |  |  |  |  |  | > 100 | Ratio (Staphylococcus aureus [21]): 16; Ratio (Staphylococcus aureus [20]): <2 |
| CO[C@H]1/C=C/O[C@@]2(C)Oc3c(C)c(O)c4c(O)c(c(/C=N/N5CCN(C)CC5)c(O)c4c3C2=O)NC(=O)/C(C)=C\C=C\[C@H](C)[C@H](O)[C@@H](C)[C@@H](O)[C@@H](C)[C@H](OC(C)=O)[C@@H]1C [RIFAMPIN] | 46.9 | 2 (≈ 1.65 µg/mL) |  |  | 0.1 (≈ 0.0823 µg/mL) |  |  | 0.1 (≈ 0.0823 µg/mL) |  |  |  | 15.6 | 3 (≈ 2.47 µg/mL) | 0.1 (≈ 0.0823 µg/mL) |  |  |  |  |  |  | Ratio (Staphylococcus aureus [22]): >23 |
